Assay results as given in ChEMBL document CHEMBL1137699, “Synthesis, antibacterial and anticonvulsant evaluations of some cyclic enaminones” (Eur J Med Chem, 2009).
In brackets after ≈: the same amount, converted by molar mass. Activity calls are given as the source filed them. The rule behind the calls is not given here.

Assays:
Mus musculus [1] = experiment: Anticonvulsant activity against subcutaneous pentylenetetrazole-induced seizures in mouse at 300 mg/kg, ip; assay type: functional, organism-based; parameters: dose 300 mg/kg
Mus musculus [2] = experiment: Anticonvulsant activity against maximal electroshock-induced seizures in mouse at 300 mg/kg, ip; assay type: functional, organism-based; parameters: dose 300 mg/kg
Mus musculus [3] = experiment: Anticonvulsant activity against maximal electroshock-induced seizures in mouse at >100 to 300 mg/kg, ip; assay type: functional, organism-based; parameters: dose 300 mg/kg
Enterococcus [4] = experiment: Antibacterial activity against vancomycin-resistant Enterococcus clinical isolate after 18 hrs by NCCLS M7-A4 method; assay type: functional
In short: (§1)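 Test compounds dissolved in 80% DMSO in water. Clinical isolates came from a MRSA reference laboratory culture collection. Final inoculum 10^7 CFU/ml, incubated 35 °C for 18 h. MIC taken as the lowest concentration completely inhibiting growth. Reference strains S. aureus ATCC 25923, S. epidermidis ATCC 12228 and E. faecalis ATCC 29212 served as test controls.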

Staphylococcus [5] = experiment: Antibacterial activity against methicillin-resistant coagulase-negative Staphylococcus clinical isolate after 18 hrs by NCCLS M7-A4 method; assay type: functional; in short: as §1
Escherichia coli = experiment: Antibacterial activity against Escherichia coli ATCC 25922 after 18 hrs by NCCLS M7-A4 method; assay type: functional, organism-based
In short: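 Reference E. coli strain tested by NCCLS/CLSI agar dilution. Compounds were in 80% DMSO in water over a 0.12–16 dilution range, incubated at 35 °C for 18 h.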

Enterococcus faecalis = experiment: Antibacterial activity against Enterococcus faecalis ATCC 29212 after 18 hrs by NCCLS M7-A4 method; assay type: functional, organism-based
In short: (§2)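 Agar dilution on Mueller–Hinton agar, following NCCLS (now CLSI) guidance. Test compounds were dissolved in 80% DMSO in water and tested at 0.12 to 16. Plates were incubated at 35 °C for 18 h. The MIC was the lowest concentration giving complete growth inhibition.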

[6] = test system: Staphylococcus epidermidis; experiment: Antibacterial activity against Staphylococcus epidermidis ATCC 12228 after 18 hrs by NCCLS M7-A4 method; assay type: functional, organism-based; in short: as §2
Staphylococcus aureus [7] = experiment: Antibacterial activity against methicillin-susceptible Staphylococcus aureus clinical isolate after 18 hrs by NCCLS M7-A4 method; assay type: functional; in short: as §1
Haemophilus influenzae [8] = experiment: Antibacterial activity against Haemophilus influenzae clinical isolate after 18 hrs by NCCLS M7-A4 method; assay type: functional
In short: (§3)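 Agar dilution on Mueller–Hinton agar with 5% sheep blood, per NCCLS/CLSI. Compounds were dissolved in 80% DMSO in water and tested over 0.12–16. Incubation was 35 °C for 18 h. MIC was read as the lowest concentration completely inhibiting growth. Line 4 used clinical isolates (n = 7 for H. influenzae).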

Enterococcus [9] = experiment: Antibacterial activity against vancomycin-sensitive Enterococcus clinical isolate after 18 hrs by NCCLS M7-A4 method; assay type: functional; in short: as §1
Staphylococcus [10] = experiment: Antibacterial activity against methicillin-sensitive coagulase-negative Staphylococcus clinical isolate after 18 hrs by NCCLS M7-A4 method; assay type: functional; in short: as §1
Streptococcus pneumoniae = experiment: Antibacterial activity against Streptococcus pneumoniae clinical isolate after 18 hrs by NCCLS M7-A4 method; assay type: functional; in short: as §3
Staphylococcus aureus [11] = experiment: Antibacterial activity against Staphylococcus aureus ATCC 25923 after 18 hrs by NCCLS M7-A4 method; assay type: functional, organism-based; in short: as §2
Haemophilus influenzae [12] = experiment: Antibacterial activity against Haemophilus influenzae ATCC 49247 after 18 hrs by NCCLS M7-A4 method; assay type: functional, organism-based; in short: as §3
Staphylococcus aureus [13] = experiment: Antibacterial activity against methicillin-resistant Staphylococcus aureus clinical isolate after 18 hrs by NCCLS M7-A4 method; assay type: functional; in short: as §1
Mus musculus [14] = experiment: Anticonvulsant activity against subcutaneous pentylenetetrazole-induced seizures in mouse at >100 to 300 mg/kg, ip; assay type: functional, organism-based; parameters: dose 300 mg/kg
Mus musculus [15] = experiment: Anticonvulsant activity against subcutaneous pentylenetetrazole-induced seizures in mouse at <=100 mg/kg, ip; assay type: functional, organism-based
Mus musculus [16] = experiment: Anticonvulsant activity against maximal electroshock-induced seizures in mouse at <=100 mg/kg, ip; assay type: functional, organism-based

Structure (SMILES): CCOC(=O)C1C(=O)C=C(N(CC)CC)CC1c1ccccc1 (stereo not given)
- Activity (Mus musculus [1]): inactive
- Activity (Mus musculus [2]): inactive

Structure (SMILES): CCOC(=O)C1C(=O)C=C(N2CCCC2)CC1c1ccccc1 (stereo not given)
- Activity (Mus musculus [3]): Active

Structure (SMILES): COC(=O)C1C(=O)C=C(Nc2ccc(N3CCN(C(=O)OC(C)(C)C)CC3)c(F)c2)CC1c1ccccc1 (stereo not given)
- Activity (Mus musculus [1]): inactive
- Activity (Mus musculus [2]): inactive

Structure (SMILES): O=C1O[C@@H](Cn2ccnn2)CN1c1ccc(N2CCOCC2)c(F)c1
- MIC (Enterococcus [4]): 0.5 µg/mL (≈ 1.44 µM)
- MIC (Staphylococcus [5]): 0.5 µg/mL (≈ 1.44 µM)
- Activity (Escherichia coli): inactive
- Activity (Enterococcus faecalis): inactive
- Activity [6]: inactive
- MIC (Staphylococcus aureus [7]): 0.5 µg/mL (≈ 1.44 µM)
- MIC (Haemophilus influenzae [8]): 32 µg/mL (≈ 92.1 µM)
- MIC (Enterococcus [9]): 0.5 µg/mL (≈ 1.44 µM)
- MIC (Staphylococcus [10]): 1 µg/mL (≈ 2.88 µM)
- MIC (Streptococcus pneumoniae): 0.5 µg/mL (≈ 1.44 µM)
- Activity (Staphylococcus aureus [11]): inactive
- Activity (Haemophilus influenzae [12]): inactive
- MIC (Staphylococcus aureus [13]): 0.5 µg/mL (≈ 1.44 µM)

Structure (SMILES): COC(=O)C1C(=O)C=C(NCCCCc2ccccc2)CC1c1ccccc1 (stereo not given)
- Activity (Mus musculus [1]): inactive
- Activity (Mus musculus [2]): inactive

Structure (SMILES): CCOC(=O)C1C(=O)C=C(Nc2ccc(N3CCN(C(=O)OC(C)(C)C)CC3)c(F)c2)CC1c1ccccc1 (stereo not given)
- Activity (Mus musculus [1]): inactive
- Activity (Mus musculus [2]): inactive

Structure (SMILES): COC(=O)C1C(=O)C=C(Nc2ccc(N3CCN(C(=O)OC(C)(C)C)CC3)c(F)c2)CC1C (stereo not given)
- Activity (Mus musculus [1]): inactive
- Activity (Mus musculus [2]): inactive

Structure (SMILES): CCOC(=O)C1C(=O)C=C(Nc2ccc(N3CCOCC3)c(F)c2)CC1c1ccccc1 (stereo not given)
- Activity (Escherichia coli): inactive
- Activity (Enterococcus faecalis): inactive
- Activity [6]: inactive
- MIC (Staphylococcus aureus [7]): > 16 µg/mL
- MIC (Haemophilus influenzae [8]): > 16 µg/mL
- MIC (Enterococcus [9]): > 16 µg/mL
- MIC (Staphylococcus [10]): > 16 µg/mL
- MIC (Streptococcus pneumoniae): > 16 µg/mL
- Activity (Mus musculus [1]): inactive
- Activity (Staphylococcus aureus [11]): inactive
- Activity (Haemophilus influenzae [12]): inactive
- Activity (Mus musculus [2]): inactive

Structure (SMILES): CCOC(=O)C1C(=O)C=C(N2CCOCC2)CC1C (stereo not given)
- Activity (Mus musculus [14]): Active

Structure (SMILES): COC(=O)C1C(=O)C=C(Nc2ccc(Cl)cn2)CC1c1ccccc1 (stereo not given)
- Activity (Mus musculus [1]): inactive
- Activity (Mus musculus [2]): inactive

Structure (SMILES): CCOC(=O)C1C(=O)C=C(N2CCOCC2)CC1c1ccccc1 (stereo not given)
- Activity (Mus musculus [1]): inactive
- Activity (Mus musculus [2]): inactive

Structure (SMILES): CCOC(=O)C1C(=O)C=C(Nc2ccc(Cl)cc2)CC1c1ccccc1 (stereo not given)
- Activity (Mus musculus [3]): Active

Structure (SMILES): CCOC(=O)C1C(=O)C=C(N2CCN(c3ccc([N+](=O)[O-])cc3F)CC2)CC1c1ccccc1 (stereo not given)
- Activity (Mus musculus [1]): inactive
- Activity (Mus musculus [2]): inactive

Structure (SMILES): COC(=O)C1C(=O)C=C(NC[C@H]2CN(c3ccc(N4CCOCC4)c(F)c3)C(=O)O2)CC1C (stereo not given in full)
- Activity (Escherichia coli): inactive
- Activity (Enterococcus faecalis): inactive
- Activity [6]: inactive
- MIC (Staphylococcus aureus [7]): > 16 µg/mL
- MIC (Haemophilus influenzae [8]): > 16 µg/mL
- MIC (Enterococcus [9]): > 16 µg/mL
- MIC (Staphylococcus [10]): > 16 µg/mL
- MIC (Streptococcus pneumoniae): > 16 µg/mL
- Activity (Mus musculus [1]): inactive
- Activity (Staphylococcus aureus [11]): inactive
- Activity (Haemophilus influenzae [12]): inactive
- Activity (Mus musculus [2]): inactive

Structure (SMILES): CCOC(=O)C1C(=O)C=C(NCCc2ccccc2)CC1c1ccccc1 (stereo not given)
- Activity (Mus musculus [1]): inactive
- Activity (Mus musculus [2]): inactive

Structure (SMILES): CCOC(=O)C1C(=O)C=C(Nc2ccc([N+](=O)[O-])cc2)CC1c1ccccc1 (stereo not given)
- Activity (Mus musculus [1]): inactive
- Activity (Mus musculus [2]): inactive

Structure (SMILES): CCOC(=O)C1C(=O)C=C(Nc2ccc(O)cc2)CC1c1ccccc1 (stereo not given)
- Activity (Mus musculus [1]): inactive
- Activity (Mus musculus [2]): inactive

Structure (SMILES): CCOC(=O)C1C(=O)C=C(Nc2ccc(N3CCOCC3)c(F)c2)CC1C (stereo not given)
- Activity (Escherichia coli): inactive
- Activity (Enterococcus faecalis): inactive
- Activity [6]: inactive
- MIC (Staphylococcus aureus [7]): > 16 µg/mL
- MIC (Haemophilus influenzae [8]): > 16 µg/mL
- MIC (Enterococcus [9]): > 16 µg/mL
- MIC (Staphylococcus [10]): > 16 µg/mL
- MIC (Streptococcus pneumoniae): > 16 µg/mL
- Activity (Mus musculus [1]): inactive
- Activity (Staphylococcus aureus [11]): inactive
- Activity (Haemophilus influenzae [12]): inactive
- Activity (Mus musculus [2]): inactive

Structure (SMILES): CCOC(=O)C1C(=O)C=C(NC[C@H]2CN(c3ccc(N4CCOCC4)c(F)c3)C(=O)O2)CC1C (stereo not given in full)
- Activity (Escherichia coli): inactive
- Activity (Enterococcus faecalis): inactive
- Activity [6]: inactive
- MIC (Staphylococcus aureus [7]): > 16 µg/mL
- MIC (Haemophilus influenzae [8]): > 16 µg/mL
- MIC (Enterococcus [9]): > 16 µg/mL
- MIC (Staphylococcus [10]): > 16 µg/mL
- MIC (Streptococcus pneumoniae): > 16 µg/mL
- Activity (Mus musculus [1]): inactive
- Activity (Staphylococcus aureus [11]): inactive
- Activity (Haemophilus influenzae [12]): inactive
- Activity (Mus musculus [2]): inactive

Structure (SMILES): COC(=O)C1C(=O)C=C(NCCCc2ccccc2)CC1c1ccccc1 (stereo not given)
- Activity (Mus musculus [1]): inactive
- Activity (Mus musculus [2]): inactive

Structure (SMILES): CCOC(=O)C1C(=O)C=C(Nc2ccc(F)cc2)CC1C (stereo not given)
- Activity (Mus musculus [15]): Active
- Activity (Mus musculus [16]): Active
